For the test, the target named is Aβ40 (Homo sapiens, UniProt P05067). The experiment in a line: Aβ40 aggregation inhibition and fibril destabilization. It is filed as biochemical. The note with it: synthetic peptides. Put shortly: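 Aβ40 was pre-treated in HFIP (1.0 mg/mL), lyophilized, stored at −20 °C, redissolved in DMSO to 5 mM and sonicated 10 min. It was diluted into PBS pH 7.5 with 0.2% SDS (100 μM final) and incubated at 37 °C for 7 days, with test compound added before incubation or to preformed aggregates. Samples were imaged by acoustic AC-mode AFM. ThT was read immediately (Aβ40 5 μM, ThT 20 μM; ex 450 nm, em 480–600 nm) with the no-Aβ40 background subtracted; mean ± SD, three independent experiments.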
Chain of Aβ40 (P05067 672-711 limits assumed): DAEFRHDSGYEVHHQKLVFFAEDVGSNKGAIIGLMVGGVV

Take KAISFSK [Peptide P1]: the “ThT fluorescence of treated Aβ40 compared to control” value (Aβ40/peptide = 10:1, 7 days, ThT 20 μM, Aβ40 5 μM) is given as “even higher ThT fluorescence”. Moreover, where the note is “Aβ40/peptide = 10:1, PBS pH 7.5 with 0.2% SDS, 37 °C, 7 days”, the “effect on Aβ40 aggregation (AFM)” value was “aggravated the aggregation tendency”.
